Values belong to the compound of their own block, whether it stands above or below them. Activity calls are given as the source filed them. No cut-off for these calls is given here.
Assays:
Format in all cases: functional, cell-based
LNCaP [1] = test: Growth inhibition of human LNCAP cells after 72 hrs by Alamar Blue assay
Summary of the method: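 LNCaP cells in phenol-red-free RPMI-1640 with 5% FBS were seeded 4000/well for 24 h, then treated with compounds diluted from DMSO into medium (DMSO ≤0.4%). Metabolic activity was read by AlamarBlue endpoint after 72 h. IC50 was calculated at 72 h. DMSO served as negative control and doxorubicin as positive control. Triplicate points; three independent experiments.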

LNCaP [2] = test: Reduction in sterol content in human LNCAP cells at 10 uM after 72 hrs by nile red staining based fluorescence microscopy
Summary of the method: (§1)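 LNCaP cells were seeded at 3000/well on poly-L-ornithine-coated plates in phenol-red-free RPMI-1640 with 5% FBS for 48 h, then treated for 72 h. Cells were fixed in 4% paraformaldehyde for 20 min on ice and stained 20 min at RT in PBS with 1.0 μg/mL DAPI and 0.25 μg/mL Nile Red. Mean fluorescence was measured for neutral lipids (Cy3) and phospholipids (Cy5) in ~300 cells at 10×. Analysis used one-way ANOVA with Dunnett's test. DMSO was the negative control and TOFA the positive control. Duplicate points; three independent experiments.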

LNCaP [3] = test: Reduction in triglyceride content in human LNCAP cells at 10 uM after 72 hrs by nile red staining based fluorescence microscopy; summary of the method: as §1
LNCaP [4] = test: Reduction in fatty acid content in human LNCAP cells at 10 uM after 72 hrs by nile red staining based fluorescence microscopy; summary of the method: as §1
LNCaP [5] = test: Reduction in phosphatidylcholine content in human LNCAP cells at 10 uM after 72 hrs by nile red staining based fluorescence microscopy; summary of the method: as §1
LNCaP [6] = test: Reduction in phosphatidylethanolamine content in human LNCAP cells at 10 uM after 72 hrs by nile red staining based fluorescence microscopy; summary of the method: as §1
LNCaP [7] = test: Reduction in phosphatidylserine content in human LNCAP cells at 10 uM after 72 hrs by nile red staining based fluorescence microscopy; summary of the method: as §1
LNCaP [8] = test: Antiproliferative activity against human LNCAP cells assessed as enlargement, granulation and cell burst at 10 to 100 uM by live-cell imaging method; details: TDE = time-dependent effect
Summary of the method: (§2)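 LNCaP cells (ATCC) grown in phenol-red-free RPMI-1640 with 5% FBS at 37 °C, 5% CO2, kept in log phase. Cells seeded 4000/well for 24 h, then treated with compounds in DMSO diluted in medium (DMSO ≤0.4%). Plates imaged every 2 h for 96 h by IncuCyte live-cell imaging; growth read as confluence; morphology recorded from the images. DMSO as vehicle control.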

LNCaP [9] = test: Antiproliferative activity against human LNCAP cells assessed as enlargement, granulation and cell burst measured every 2 hrs for 96 hrs by live-cell imaging method; summary of the method: as §2
LNCaP [10] = test: Antiproliferative activity against human LNCAP cells assessed as change in cell morphology at 10 to 100 uM measured up to 96 hrs by live-cell imaging method; summary of the method: as §2
LNCaP [11] = test: Reduction in phosphatidylcholine content in human LNCAP cells at 25 uM after 72 hrs by nile red staining based fluorescence microscopy; summary of the method: as §1
LNCaP [12] = test: Reduction in phosphatidylethanolamine content in human LNCAP cells at 25 uM after 72 hrs by nile red staining based fluorescence microscopy; summary of the method: as §1
LNCaP [13] = test: Reduction in phosphatidylserine content in human LNCAP cells at 25 uM after 72 hrs by nile red staining based fluorescence microscopy; summary of the method: as §1
LNCaP [14] = test: Reduction in sterol content in human LNCAP cells at 60 uM after 72 hrs by nile red staining based fluorescence microscopy; summary of the method: as §1
LNCaP [15] = test: Reduction in triglyceride content in human LNCAP cells at 60 uM after 72 hrs by nile red staining based fluorescence microscopy; summary of the method: as §1
LNCaP [16] = test: Reduction in fatty acid content in human LNCAP cells at 60 uM after 72 hrs by nile red staining based fluorescence microscopy; summary of the method: as §1
LNCaP [17] = test: Reduction in phosphatidylcholine content in human LNCAP cells at 60 uM after 72 hrs by nile red staining based fluorescence microscopy; summary of the method: as §1
LNCaP [18] = test: Reduction in phosphatidylethanolamine content in human LNCAP cells at 60 uM after 72 hrs by nile red staining based fluorescence microscopy; summary of the method: as §1
LNCaP [19] = test: Reduction in phosphatidylserine content in human LNCAP cells at 60 uM after 72 hrs by nile red staining based fluorescence microscopy; summary of the method: as §1

IC50 (LNCaP [1]): > 10 µM
Compound: CC(=O)OC[C@@]12[C@@H](OC(C)=O)CC[C@](C)(O)[C@]13OC(C)(C)[C@H](C[C@@H]2OC(=O)/C=C/c1ccccc1)[C@H]3O

IC50 (LNCaP [1]): > 10 µM
Compound: CC(=O)OCC(=O)O[C@H]1CC[C@](C)(O)[C@]23OC(C)(COC(=O)c4ccccc4)[C@H]([C@H](O)[C@H](OC(=O)/C=C/c4ccccc4)[C@]12C)[C@H]3OC(C)=O (stereo partly specified)

IC50 (LNCaP [1]): > 10 µM
Compound: CC(=O)OC[C@@]12[C@@H](OC(C)=O)CC[C@](C)(O)[C@]13OC(C)(COC(=O)c1ccccc1)[C@H](C[C@@H]2OC(=O)/C=C/c1ccccc1)[C@H]3O (stereo partly specified)

IC50 (LNCaP [1]): > 10 µM
Compound: CC(=O)OC[C@@]12[C@@H](OC(C)=O)CC[C@](C)(O)[C@]13OC(C)(C)[C@H]([C@H](O)[C@@H]2OC(=O)/C=C/c1ccccc1)[C@H]3OC(C)=O

Compound: CCCCCCCCCCCCCCOc1ccc(C(=O)O)o1
Activity (LNCaP [2]): Active | Activity (LNCaP [3]): Active | Activity (LNCaP [4]): Active | Activity (LNCaP [5]): Active | Activity (LNCaP [6]): Active | Activity (LNCaP [7]): Active

IC50 (LNCaP [1]): > 10 µM
Compound: C/C=C(\C)C(=O)OCC1(C)O[C@]23[C@H](OC(C)=O)[C@H]1[C@H](O)[C@H](OC(=O)/C=C/c1ccccc1)[C@]2(C)[C@@H](OC(=O)COC(C)=O)CC[C@]3(C)O (stereo partly specified)
Activity (LNCaP [8]): tde | Activity (LNCaP [9]): Dose-dependent effect | Activity (LNCaP [10]): Active | Activity (LNCaP [11]): Active | Activity (LNCaP [12]): Active | Activity (LNCaP [13]): Active

IC50 (LNCaP [1]): > 10 µM
Compound: C/C=C(\C)C(=O)OCC1(C)O[C@]23[C@H](OC(C)=O)[C@H]1C[C@H](OC(=O)/C=C/c1ccccc1)[C@]2(COC(C)=O)[C@@H](OC(=O)COC(C)=O)CC[C@]3(C)O (stereo partly specified)

IC50 (LNCaP [1]): > 10 µM
Compound: CC(=O)OC[C@@]12[C@@H](OC(C)=O)CC[C@](C)(O)[C@]13OC(C)(C)[C@H](C[C@@H]2OC(=O)/C=C/c1ccccc1)[C@H]3OC(C)=O
Activity (LNCaP [14]): Active | Activity (LNCaP [15]): Active | Activity (LNCaP [16]): Active | Activity (LNCaP [17]): Active | Activity (LNCaP [18]): Active | Activity (LNCaP [19]): Active

IC50 (LNCaP [1]): > 10 µM
Compound: CC(=O)OC[C@@]12[C@@H](OC(C)=O)CC[C@](C)(O)[C@]13OC(C)(COC(=O)c1ccccc1)[C@H](C[C@@H]2OC(=O)/C=C/c1ccccc1)[C@H]3OC(C)=O (stereo partly specified)

— ChEMBL document CHEMBL3393041, “Denhaminols A-H, dihydro-β-agarofurans from the endemic Australian rainforest plant Denhamia celastroides” (J Nat Prod, 2015)
